For one series, the target named is Histamine H3 receptor (Homo sapiens, UniProt Q9Y5N1). The series can be described thus: Displacement of [3H]-N-alpha-methylhistamine from human recombinant histamine H3 receptor expressed in HEK cells after 30 mins by scintillation counting. It counts as cell-based, HEK293. In outline:
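P2 membrane pellet from HEK cells expressing recombinant human H3, 3 µg protein per well, in 50 mM Tris–HCl pH 7.4 with 1 nM [3H]N-methylhistamine (82 Ci/mmol). Compound tested at half-log steps across five orders of magnitude. Nonspecific binding defined with 10^-5 M thioperamide. 30 min at 30 °C, then filtration on 0.3% PEI-soaked GF/B filters, three buffer rinses, scintillation counting. Ki from nonlinear least-squares curve fit.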

Series [1] has as its target Histamine H3 receptor (Mus musculus) (UniProt P58406). The series can be described thus: Displacement of [3H]-N-alpha-methylhistamine from histamine H3 receptor in […] mouse cortex after 4 hrs by scintillation counting. Summed up:
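Ex vivo binding in cortex dissected from individual ICR mice, read at 4 h. Cortex homogenized in ice-cold 50 mM Na2HPO4–KH2PO4 pH 6.8 and frozen at −80 °C for at least 12 h; protein measured by BCA. Homogenate incubated 30 min at room temperature with 1 nM [3H]N-methylhistamine and 0.1% BSA; thioperamide defines nonspecific binding. Quadruplicates, filtered on PEI-presoaked GF/B; specific = total − nonspecific.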

Series [2] can be described thus: Drug level in mouse brain at 10 mg/kg, po after 4 hrs. The settings on record: read-out: Drug uptake. Further details: dose 10 mg/kg, route oral. Format: ADME, organism-based. In outline: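 Mouse brain concentration measured 4 h after a 10 mg/kg oral dose, in ng/g.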
A further series concerns the target Cytochrome P450 2D6 (Homo sapiens, UniProt P10635). Put plainly: Inhibition of CYP2D6. It counts as ADME. In outline:
(§1)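 CYP3A4, 2D6 and 2C9 inhibition tested under both pre-incubation and co-incubation conditions.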

A short description of series [3]: AUC (0 to 6 hrs) in rat at 10 mg/kg, po. It counts as ADME, organism-based. Details: time < 6 hr, dose 10 mg/kg, route oral. The settings on record: plasma. Summed up: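 Rat exposure measured after a 10 mg/kg oral dose; AUC taken over 0–6 h, in ng·h/ml.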
A further series has as its target Cytochrome P450 2C9 (Homo sapiens, UniProt P11712). Put plainly: Inhibition of CYP2C9. It counts as ADME. In outline: as §1
A further series addresses Cytochrome P450 3A4 (Homo sapiens, UniProt P08684). Put plainly: Inhibition of CYP3A4. Format: ADME. Summed up:
as §1

Each structure is given as a SMILES string. Bounds are passed on as bounds.

This note sets out measurements from ChEMBL document CHEMBL1641463, “Discovery of a series of potent arylthiadiazole H(3) antagonists” (Bioorg Med Chem Lett, 2011).

Sequence of Cytochrome P450 2D6 (P10635 whole entry): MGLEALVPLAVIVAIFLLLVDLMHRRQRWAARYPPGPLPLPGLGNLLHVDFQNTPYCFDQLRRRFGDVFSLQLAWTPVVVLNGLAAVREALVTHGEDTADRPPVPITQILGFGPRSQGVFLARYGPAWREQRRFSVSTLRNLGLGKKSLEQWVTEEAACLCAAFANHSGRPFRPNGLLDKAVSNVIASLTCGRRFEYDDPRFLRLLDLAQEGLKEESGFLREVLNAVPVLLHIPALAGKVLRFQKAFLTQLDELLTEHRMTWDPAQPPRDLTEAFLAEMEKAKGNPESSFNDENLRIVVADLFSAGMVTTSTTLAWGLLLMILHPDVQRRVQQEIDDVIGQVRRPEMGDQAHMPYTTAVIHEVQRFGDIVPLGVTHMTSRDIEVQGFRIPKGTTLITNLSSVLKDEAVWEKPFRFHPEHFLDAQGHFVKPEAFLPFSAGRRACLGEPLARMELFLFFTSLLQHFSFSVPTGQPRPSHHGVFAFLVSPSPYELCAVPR
Sequence of Cytochrome P450 2C9 (P11712 whole entry): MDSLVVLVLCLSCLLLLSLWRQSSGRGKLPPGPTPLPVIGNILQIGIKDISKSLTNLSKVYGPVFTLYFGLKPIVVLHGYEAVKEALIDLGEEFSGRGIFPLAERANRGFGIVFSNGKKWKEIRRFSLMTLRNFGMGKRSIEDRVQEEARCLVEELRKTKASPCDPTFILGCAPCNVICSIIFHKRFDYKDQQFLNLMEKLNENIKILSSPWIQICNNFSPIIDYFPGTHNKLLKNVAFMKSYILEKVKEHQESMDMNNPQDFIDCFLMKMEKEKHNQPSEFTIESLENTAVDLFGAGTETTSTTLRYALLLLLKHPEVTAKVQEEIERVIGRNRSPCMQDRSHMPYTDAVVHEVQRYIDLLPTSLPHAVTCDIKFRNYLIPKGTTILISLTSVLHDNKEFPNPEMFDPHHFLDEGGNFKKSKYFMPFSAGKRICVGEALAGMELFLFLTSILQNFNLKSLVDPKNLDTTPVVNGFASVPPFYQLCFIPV
Sequence of Histamine H3 receptor (Q9Y5N1 whole entry): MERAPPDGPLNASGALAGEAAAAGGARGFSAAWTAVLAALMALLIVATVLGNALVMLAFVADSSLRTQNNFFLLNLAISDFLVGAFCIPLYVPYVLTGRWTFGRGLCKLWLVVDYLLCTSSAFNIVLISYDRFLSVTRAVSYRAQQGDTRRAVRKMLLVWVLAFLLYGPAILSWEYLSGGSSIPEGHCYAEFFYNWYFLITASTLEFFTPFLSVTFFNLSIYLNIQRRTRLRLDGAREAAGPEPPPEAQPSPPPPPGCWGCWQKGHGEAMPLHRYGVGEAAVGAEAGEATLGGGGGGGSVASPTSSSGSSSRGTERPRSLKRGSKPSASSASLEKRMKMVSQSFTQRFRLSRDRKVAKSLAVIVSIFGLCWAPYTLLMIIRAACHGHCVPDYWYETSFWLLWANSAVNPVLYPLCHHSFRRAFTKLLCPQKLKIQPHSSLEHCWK
Sequence of Cytochrome P450 3A4 (P08684 whole entry): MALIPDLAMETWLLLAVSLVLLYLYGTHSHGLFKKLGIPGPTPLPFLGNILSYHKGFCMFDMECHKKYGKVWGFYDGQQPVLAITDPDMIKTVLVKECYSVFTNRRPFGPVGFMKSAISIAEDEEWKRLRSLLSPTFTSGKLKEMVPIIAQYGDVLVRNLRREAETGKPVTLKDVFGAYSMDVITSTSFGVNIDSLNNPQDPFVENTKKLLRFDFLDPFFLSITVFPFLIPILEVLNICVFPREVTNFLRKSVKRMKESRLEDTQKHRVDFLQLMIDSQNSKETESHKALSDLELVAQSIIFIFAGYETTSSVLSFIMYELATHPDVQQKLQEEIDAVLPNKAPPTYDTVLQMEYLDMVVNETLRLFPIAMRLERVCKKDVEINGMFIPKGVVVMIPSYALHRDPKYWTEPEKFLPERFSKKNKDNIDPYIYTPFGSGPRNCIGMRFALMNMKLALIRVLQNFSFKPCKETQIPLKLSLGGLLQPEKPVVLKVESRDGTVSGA
Sequence of Histamine H3 receptor (Mus musculus) (P58406 whole entry): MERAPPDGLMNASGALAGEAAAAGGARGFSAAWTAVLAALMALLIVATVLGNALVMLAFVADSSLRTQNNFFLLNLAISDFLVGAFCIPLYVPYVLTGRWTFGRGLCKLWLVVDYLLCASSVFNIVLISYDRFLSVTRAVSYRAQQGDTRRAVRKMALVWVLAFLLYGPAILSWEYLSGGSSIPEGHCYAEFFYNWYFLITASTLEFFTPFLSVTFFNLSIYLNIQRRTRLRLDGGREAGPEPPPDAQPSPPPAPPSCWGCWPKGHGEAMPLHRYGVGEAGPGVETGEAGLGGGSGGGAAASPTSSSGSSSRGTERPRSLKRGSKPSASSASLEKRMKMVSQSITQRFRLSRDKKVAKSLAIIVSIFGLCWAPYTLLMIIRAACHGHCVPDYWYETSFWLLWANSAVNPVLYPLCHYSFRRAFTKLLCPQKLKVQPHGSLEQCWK

`Clc1cc(Cl)cc(-c2nnc(N3CCC(N4CCCCC4)CC3)s2)c1`: on Histamine H3 receptor, the Ki was 72 nM. Regarding `Cc1cccc(-c2nnc(N3CCC(N4CCCCC4)CC3)s2)n1`, on Histamine H3 receptor, the Ki came out at 6.1 nM. `Clc1ccccc1-c1nnc(N2CCC(N3CCCCC3)CC2)s1`: the Ki at Histamine H3 receptor worked out at 69 nM.

As for `Fc1ccc(-c2nnc(N3CCC(N4CCCCC4)CC3)s2)cc1`, the Ki at Histamine H3 receptor was found to be 39 nM.

As to `N#Cc1cc(C#N)cc(-c2nnc(N3CCC(N4CCCCC4)CC3)s2)c1`, the Ki on Histamine H3 receptor is 23 nM. `Fc1ccccc1-c1nnc(N2CCC(N3CCCCC3)CC2)s1`: on Histamine H3 receptor, the Ki stood at 36 nM.

As for `N#Cc1ccc(-c2nnc(N3CCC(N4CCCCC4)CC3)s2)cc1`, the Ki on Histamine H3 receptor was found to be 36.4 nM. Same read-out and setting: under `COc1cc(OC)cc(-c2nnc(N3CCC(N4CCCCC4)CC3)s2)c1` stands 15 nM. The same measure, in the same setting: under `CCN1CCN(c2nnc(-c3ccc(OC)cc3)s2)CC1` stands 162 nM; under `c1cnc(-c2nnc(N3CCC(N4CCCCC4)CC3)s2)nc1`, 103 nM; under `c1ccc(-c2nnc(N3CCC(N4CCCCC4)CC3)s2)nc1`, 30 nM. `c1ccc(-c2nnc(N3CCC(N4CCCCC4)CC3)s2)cc1`: the Ki on Histamine H3 receptor was found to be 80.1 nM. On to `COc1cc(Cl)cc(-c2nnc(N3CCC(N4CCCCC4)CC3)s2)c1`, for which the Ki at Histamine H3 receptor was found to be 12 nM. The Activity in series [1] was 90%. Further, in series [2], the concentration at 4 h came out at 9030 ng/g. Further, the INH at Cytochrome P450 2D6, at Cytochrome P450 2C9 and on Cytochrome P450 3A4 was over 20 µM in each case. This compound also yielded an AUC(0-t) at 6 h in series [3] of 379 ng·h/mL.

For `COc1ccc(-c2nnc(N3CCC(N4CCCC4)CC3)s2)cc1`, the Ki at Histamine H3 receptor was 601 nM. As for `COc1ccc(-c2nnc(N3CCC(N4CCCCC4)CC3)s2)cc1`, the Ki on Histamine H3 receptor was determined as 40.1 nM. Turning to `COc1ccccc1-c1nnc(N2CCC(N3CCCCC3)CC2)s1`, on Histamine H3 receptor, the Ki came to 40 nM. In the case of `COc1cccc(-c2nnc(N3CCC(N4CCCCC4)CC3)s2)c1`, the Ki at Histamine H3 receptor amounted to 31.9 nM.

Regarding `COc1cc(C#N)cc(-c2nnc(N3CCC(N4CCCCC4)CC3)s2)c1`, the Ki at Histamine H3 receptor came out at 12 nM. The same measure, in the same setting: under `CC(=O)c1cccc(-c2nnc(N3CCC(N4CCCCC4)CC3)s2)c1` stands 4 nM. With `COc1cccc(-c2nnc(N3CCC(N4CCCCC4)CC3)s2)n1`, the Ki on Histamine H3 receptor came out at 3.5 nM. In series [1], this compound yielded an Activity of 74%. For the same compound, the concentration at 4 h in series [2] came out at 1530 ng/g. The INH at Cytochrome P450 2D6, on Cytochrome P450 2C9 and on Cytochrome P450 3A4 was over 20 µM each time. As to `CC(=O)c1ccccc1-c1nnc(N2CCC(N3CCCCC3)CC2)s1`, at Histamine H3 receptor, the Ki was 8.4 nM. Same read-out and setting: under `Cc1ccc(-c2nnc(N3CCC(N4CCCCC4)CC3)s2)cc1` stands 163 nM; under `Cc1cccc(-c2nnc(N3CCC(N4CCCCC4)CC3)s2)c1`, 60 nM. The same measure, in the same setting: with `Fc1cccc(-c2nnc(N3CCC(N4CCCCC4)CC3)s2)c1` the figure was 62 nM; with `COc1ccc(-c2nnc(N3CCN(C4CCCC4)CC3)s2)cc1`, 182 nM. Turning to `COc1ccc(-c2nnc(N3CCN4CCCC4C3)s2)cc1` (stereo not given), on Histamine H3 receptor, the Ki is 653 nM. Still for that read-out and setting: under `Cc1ccccc1-c1nnc(N2CCC(N3CCCCC3)CC2)s1` stands 36 nM; under `N#Cc1cccc(-c2nnc(N3CCC(N4CCCCC4)CC3)s2)c1`, 42.6 nM; under `Clc1cccc(-c2nnc(N3CCC(N4CCCCC4)CC3)s2)c1`, 49 nM. Still for that read-out and setting: with `COc1cc(F)cc(-c2nnc(N3CCC(N4CCCCC4)CC3)s2)c1` the figure was 16 nM; with `COc1ncc(-c2nnc(N3CCC(N4CCCCC4)CC3)s2)s1`, 28 nM; with `c1n[nH]cc1-c1nnc(N2CCC(N3CCCCC3)CC2)s1`, 192 nM. In the case of `O=C(Nc1nnc(N2CCC(N3CCCCC3)CC2)s1)NC1CCCC1`, the Ki at Histamine H3 receptor amounted to 48.6 nM. Moreover, the INH on Cytochrome P450 2D6, at Cytochrome P450 2C9 and on Cytochrome P450 3A4 was over 20 µM each time. As for `Fc1cc(F)cc(-c2nnc(N3CCC(N4CCCCC4)CC3)s2)c1`, the Ki on Histamine H3 receptor turned out to be 50 nM. Regarding `Clc1ccc(-c2nnc(N3CCC(N4CCCCC4)CC3)s2)cc1`, the Ki on Histamine H3 receptor stood at 161 nM. Same read-out and setting: with `CC(=O)c1ccc(-c2nnc(N3CCC(N4CCCCC4)CC3)s2)cc1` the figure was 65 nM.
